Active and inactive are the calls of the source. The rule behind the calls is not given here.
Test system: L6
Test: Stimulation of [3H]2-deoxyglucose uptake in rat L6 cells at 10 uM incubated for 16 hrs by scintillation counting method
Format: functional, cell-based
Summary of the method: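 L6 myotubes incubated with the compound […]; insulin at 100 nM for 20 min served as the positive control. Uptake of ³H-2-deoxyglucose measured and expressed as fold stimulation relative to the control condition.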

COC(=O)c1c(SC)cc(-c2ccc(Br)cc2)c2c1-c1cn(-c3ccccc3)nc1CC2
Activity: inactive
